{
  "source": "ChEMBL document CHEMBL4765431",
  "about": "“Novel phthalide derivatives: Synthesis and anti-inflammatory activity in vitro and in vivo” (Eur J Med Chem, 2020)",
  "key": {"[1]": {"tested_on": "Rattus norvegicus", "assay": "Antiarthritic activity in Sprague-Dawley rat model of CFA-induced arthritis assessed as reduction in paw swelling at 20 to 40 mg/kg, […] and measured every 3 days", "assay_type": "functional, organism-based", "settings": "dose 20-40 mg/kg"}, "[2]": {"tested_on": "RAW264.7", "assay": "Cytotoxicity against mouse RAW264.7 cells assessed as reduction in cell viability at 20 uM incubated for 24 hrs by MTT assay", "assay_type": "cell-based", "settings": "raw264.7, 24 h", "outline": "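RAW264.7 cells (1 × 10^4/well, used 24 h after seeding) exposed to 20 µM for 24 h. MTT (5 mg/mL stock) added for 4 h, supernatant removed, crystals dissolved in DMSO with 10–15 min shaking, absorbance at 492 nm.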"}, "[3]": {"tested_on": "RAW264.7", "assay": "Activation of Nrf2/HO-1 signalling pathway in mouse RAW264.7 cells assessed as increase in Nrf2 nuclear translocation at 0.5 to 2 uM preincubated for 1 hr followed by LPS stimulation and measured after 6 hrs by DAPI staining based fluorescence microscopic analysis", "assay_type": "cell-based", "settings": "filed as activator, dose 0.5-2 µM, time 7.0 hrs", "outline": "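Cells grown on glass coverslips, treated 1 h, then LPS 0.5 µg/mL for 6 h. Fixed in 4% paraformaldehyde 20 min at room temperature, blocked 1 h in TBS with 0.1% Triton X-100 and 5% BSA. Stained with anti-Nrf2 and FITC anti-rabbit IgG, nuclei with DAPI. Imaged by inverted fluorescence microscope.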"}, "[4]": {"tested_on": "RAW264.7", "assay": "Inhibition of LPS-induced ROS generation in mouse RAW264.7 cells at 0.5 to 2 uM preincubated for 1 hr followed by LPS stimulation and measured after 6 hrs by DCFH-DA staining based flow cytometry analysis", "assay_type": "functional, cell-based", "settings": "dose 0.5-2 µM, time 7.0 hrs", "outline": "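RAW264.7 cells (1.5 × 10^6/well, grown 24 h) pretreated 1 h with 0.5, 1, 2 µM, then LPS 0.5 µg/mL for 6 h. Loaded with DCFH-DA 30 min at 37 °C, washed three times with cold serum-free medium or PBS. Intracellular ROS read by flow cytometry.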"}, "[5]": {"tested_on": "RAW264.7", "assay": "Cytotoxicity against mouse RAW264.7 cells assessed as reduction in cell viability incubated for 24 hrs in presence of LPS by MTT assay", "assay_type": "cell-based", "settings": "RAW264.7, 24 h"}, "[6]": {"tested_on": "RAW264.7", "assay": "Inhibition of NF-kappaB activation in mouse RAW264.7 cells assessed as reduction in LPS-induced IkappaB protein degradation at 0.5 to 2 uM preincubated for 1 hr followed by LPS stimulation and measured after 30 mins by Western blotting analysis", "assay_type": "cell-based", "settings": "dose 0.5-2 µM, time 90.0 min", "outline": "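Pretreatment 1 h with 0.5–2 µM, then LPS 0.5 µg/mL for 30 min. p-IκB, IκB, p-p65, p65, ERK, JNK, p38 and their phosphorylated forms, plus β-actin, detected by Western blot (RIPA lysis, SDS-PAGE, PVDF, primary 16 h at 4 °C, HRP secondary 1:5000, ECL).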"}},
  "note": "The source made the active and inactive calls. No cut-off for these calls is given here.",
  "data": [
    {"molecule": "COc1cc(OC)c2c(c1)C(C(O)c1ccc(OCc3ccc(F)cc3)cc1)OC2=O", "note": "(stereo unspecified)", "values": [
      {"measurement": "Activity", "setting": "[1]", "value": "Active"},
      {"measurement": "Activity", "setting": "[2]", "value": "Non-Toxic"},
      {"measurement": "Activity", "setting": "[3]", "value": "Active"},
      {"measurement": "inhibition", "setting": "[4]", "value": "inactive"},
      {"measurement": "IC50", "setting": "[5]", "value": "> 40", "unit": "µM"},
      {"measurement": "inhibition", "setting": "[6]", "value": "Active"}
    ]}
  ]
}
